OX1R antag-1: OX1R (HCRTR1) antagonists, primary screen, fluorescence, CHO/OX1R cells, Fluo-8 calcium, orexin A | inhibition, % at 5 µM | hit rate 0.43% among 330,000 | Orexin/Hypocretin receptor type 1 (Homo sapiens), O43613 | Fluo-8 calcium fluorescence | AID 434989, 2010;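 active = inhibition above its plate's threshold, mean inhibition of all tested compounds on the plate plus 3 SD, cut at about 37% in these data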;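 also: 0% = orexin A challenge wells and 100% = SB-334867-A antagonist wells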
OX1R antag-2: antagonists of human orexin 1 receptor (OX1R) | Orexin/Hypocretin receptor type 1 (Homo sapiens), O43613 | AID 485270, 2010 | OX1R-expressing cells, FRET antagonist read-out | hit rate 1.8% among 330,000 | inhibition, % at 6.6 µM; in the data active = inhibition mostly above about 38%, no sharp cut-off; inactive = mostly below about 40%;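 also: 0% = agonist challenge alone and 100% = reference antagonist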
TAAR1 agonist: human TAAR1 agonists, primary screen, Fluo-8 calcium fluorescence, CHO RD-HGA16 cells. AID 624467, 2012. Trace amine-associated receptor 1 (Homo sapiens), Q96RJ0. hit rate 0.99% among 360,000. activation, % at 3 µM. vehicle wells 0%, saturating PEA agonist 100%;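 active = activation above the mean activation of all test compounds in the run plus 3 SD, cut at about 38% in these data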
Target sequence (Q96RJ0 whole entry, looked up): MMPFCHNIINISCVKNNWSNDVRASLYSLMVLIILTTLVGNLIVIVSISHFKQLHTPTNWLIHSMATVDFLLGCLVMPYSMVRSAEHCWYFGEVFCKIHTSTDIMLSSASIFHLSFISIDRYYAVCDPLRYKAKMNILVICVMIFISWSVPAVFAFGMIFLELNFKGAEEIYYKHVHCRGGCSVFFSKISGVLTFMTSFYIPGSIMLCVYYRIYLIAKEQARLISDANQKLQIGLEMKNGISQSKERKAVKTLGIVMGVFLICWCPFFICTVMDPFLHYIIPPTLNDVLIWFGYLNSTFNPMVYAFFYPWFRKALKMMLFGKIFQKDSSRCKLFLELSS
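System: CHO RD-HGA16 cells carrying human TAAR1 plus Gα16; Incubation: 17-24 h seeding, 75 min 37 °C dye, 30 min RT; Measured by: Fluo-8 fluorescence, 5 s baseline then 140 s kinetic read; Control set: DMSO and PEA EC100; Replication: single well for each compound.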
CHO parental Ca: ATP-evoked calcium signal inhibitors, parental CHO, primary screen, counter-screen for OX1R antagonist project, cell-based, fluorescence, Fluo-8 calcium dye; inhibition, % at 5.6 µM; parental CHO-K1, ATP-induced calcium, Fluo-8 fluorescence; hit rate 0.63% among 330,000;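 active = inhibition above that plate's mean sample inhibition plus 3 SD, cut at about 26% in these data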;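 also: 0% = ATP-challenged DMSO wells and 100% = DMSO wells without ATP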
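Material – parental CHO cells · Reagent – ATP stimulus · Compound – single nominal dose of 5.6 µM per compound · Detection – Fluo-8 fluorescence · Read-out basis – percent inhibition of calcium signal · Controls – ATP-challenged DMSO wells low, unchallenged DMSO wells high · Repeats – no replicates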
TAAR1 antag: human TAAR1 antagonists, primary screen, Fluo-8 calcium fluorescence, CHO RD-HGA16 cells; AID 624466, 2012; antagonist; inhibition, % at 3 µM; hit rate 1.5% among 360,000;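 active = inhibition above a per-plate cutoff, the mean inhibition of test compounds on that plate plus 3 SD, cut at about 49% in these data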;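 also: 0% = DMSO plus EC80 beta-PEA response and 100% = DMSO alone without agonist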
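Assay system: CHO-derived RD-HGA16 cells stably expressing human TAAR1 plus Gα16. Timing: 140 s kinetic read after compound, 140 s after agonist. Technique: kinetic Fluo-8 calcium fluorescence measurement. Measure: % inhibition of agonist calcium response.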
GPR7 antagonist: GPR7 receptor antagonists, primary screen, cell-based, fluorescence, single concentration | Neuropeptides B/W receptor type 1 (Homo sapiens), P48145 | GPR7-expressing cells, fluorescence antagonist assay | inhibition, % at 4.4 µM | hit rate 1.1% among 290,000 | AID 1861, 2009; in the data active = inhibition above about 16%, passing the limit was not always enough;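 also: cells stimulated with the agonist NPW; 0% = agonist with vehicle and 100% = vehicle without agonist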
GPR7 antag cf: GPR7 receptor antagonists, confirmation, cell-based, fluorescence, single concentration; shares compounds with GPR7 antagonist; hit rate 52% among 2,400; AID 1952, 2009; GPR7-expressing cells, calcium fluorescence antagonist mode; inhibition, % at 4.4 µM; in the data active = inhibition above about 24%;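 also: stimulated with the GPR7 agonist NPW; 0% = agonist plus vehicle and 100% = vehicle alone without agonist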
MCHR1 antag: MCHR1 antagonists in cells, counter-screen for GPR7 antagonist project, cell-based, fluorescence, human | hit rate 62% among 2,400 | shares compounds with GPR7 antagonist | inhibition, % at 4.4 µM | MCHR1-expressing cells, fluorescence antagonist assay; in the data active = inhibition above about 22%;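 also: 0% = vehicle with agonist and 100% = vehicle without agonist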
* marks the source's active call; other numbers are inactive results. Most compounds without a hit are left out; they make up all but 4.6% or so of the library.

For COc1cccc(N2CCN(c3ccc([N+](=O)[O-])cn3)CC2)c1 the results were OX1R antag-1 -1, OX1R antag-2 11, TAAR1 agonist 9, CHO parental Ca -3, TAAR1 antag -2, GPR7 antagonist 41*, GPR7 antag cf 40* and MCHR1 antag 72*.
For CCCN(CCC)CCOc1cc(C)ccc1C(C)C the results were OX1R antag-1 -31, OX1R antag-2 15, TAAR1 agonist 23, CHO parental Ca -24, TAAR1 antag 11, GPR7 antagonist 24*, GPR7 antag cf 31* and MCHR1 antag 20.
COc1ccc(CN(C)Cc2nc(Cc3cccc(F)c3)no2)c2cccnc12 was read as OX1R antag-1 19, OX1R antag-2 25, TAAR1 agonist 12, CHO parental Ca 25, TAAR1 antag 5, GPR7 antagonist 30*, GPR7 antag cf 22 and MCHR1 antag 43*.
Screening O=C(O)c1ccc(Nc2ccc(F)c(F)c2)c([N+](=O)[O-])c1 returned OX1R antag-1 -6, OX1R antag-2 27, TAAR1 agonist 2, CHO parental Ca -6, TAAR1 antag -2, GPR7 antagonist 36*, GPR7 antag cf -9 and MCHR1 antag 1.
Screening COc1ccc(/C=C2\SC(=O)N(CC(=O)Nc3ccc(F)cc3)C2=O)cc1O returned OX1R antag-1 3, OX1R antag-2 16, TAAR1 agonist 4, CHO parental Ca 0, TAAR1 antag 28, GPR7 antagonist 29*, GPR7 antag cf 1 and MCHR1 antag 6.
Screening COc1cccc(C(=O)Nc2ccc(-n3nncc3C(C)(C)C)cc2)c1 returned OX1R antag-1 -8, OX1R antag-2 20, TAAR1 agonist 3, CHO parental Ca -11, TAAR1 antag -5 and GPR7 antagonist 0.
For Cc1cc([N+](=O)[O-])cc(C)c1OCC(=O)N/N=C/c1ccc(OC(=O)c2ccccc2)cc1 the results were OX1R antag-1 2, OX1R antag-2 11, TAAR1 agonist -1, CHO parental Ca -2, TAAR1 antag -42 and MCHR1 antag 9.
Screening CCOC(=O)C1CCN(C(=O)c2ccc3c(c2)S(=O)(=O)c2ccccc2C3=O)CC1 returned OX1R antag-1 -42, OX1R antag-2 32, TAAR1 agonist -1, CHO parental Ca -30, TAAR1 antag 1 and GPR7 antagonist -20.
Screening Cn1nc(C(=O)OCC(=O)c2ccccc2)c2ccccc2c1=O returned OX1R antag-1 -17, OX1R antag-2 4, TAAR1 agonist 5, CHO parental Ca -25 and TAAR1 antag 20.
`Cn1cc(C(=O)c2cccc(Cl)c2)cc1/C=N\O` gave OX1R antag-1 -27, OX1R antag-2 24, TAAR1 agonist 3, CHO parental Ca -17, TAAR1 antag -5, GPR7 antagonist 22*, GPR7 antag cf -3 and MCHR1 antag -6.

Compound activity as filed in PubChem.
